The entries come from a sample that favours hits as a whole.
CHOP UPR activ: activators of apoptotic CHOP UPR arm, primary screen, cell-based, CHO-CHOP luciferase reporter, luminescence, uHTS | UPR activation; percent of tunicamycin response over DMSO baseline | activation, % at 10 µM | 330,000 compounds, 0.34% hits | AID 449763, 2010;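 active = at 10 µM dose, activation of 40% or more, normalized to positive control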;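 also: 100% = tunicamycin at 10 µg/mL and 0% = DMSO alone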
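Test system: CHO CHOP reporter cells. Input: 500 CHO-CHOP cells per well. Medium: F12 with 10% FBS. Technique: luciferase luminescence. Measure: percent activation relative to tunicamycin control. Dosing: 10 µM compound, 0.5% DMSO. Timing: 16-18 h cell attachment, then 6 h compound exposure, 37 °C.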
PvdQ inh: P. aeruginosa PvdQ acylase inhibitors, primary screen, biochemical, fluorescence, plate reader and imaging, single point; purified PvdQ acylase; AID 488965, 2010; 340,000 compounds, 0.063% hits; inhibition, % at 10 µM; in the data active = inhibition above about 30%, passing the limit was not always enough;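 also: 0% = vehicle neutral wells and 100% = reference inhibitor wells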
UPR XBP1 act: activators of adaptive XBP1 UPR arm, primary screen, cell-based, CHO-XBP1 luciferase reporter, luminescence, uHTS | 330,000 compounds, 0.33% hits | activation, % at 20 µM | IRE1-XBP1 UPR activation; percent of tunicamycin response, DMSO as zero;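 active = versus positive control, 20 µM dose yields 30% or more activation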;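 also: 100% = tunicamycin at 10 µg/mL and 0% = DMSO only wells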
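Signal: luciferase luminescence; Assay system: CHO-XBP1 luciferase reporter cells; Amount: one thousand reporter cells per well; Dosing: 20 µM single concentration, DMSO 1%; Benchmarks: high control tunicamycin 10 µg/mL final, low control DMSO vehicle only; Schedule: 6 h compound exposure at 37 °C, 5% CO2; Evaluation: percent activation relative to tunicamycin reference.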
CHOP inh: inhibitors of CHOP promoter induction, primary screen, cell-based, unfolded protein response, luciferase reporter | CHO-K1 CHOP-promoter luciferase, tunicamycin-induced, 15-18 h | 220,000 compounds, 3.8% hits | inhibition, % at 10 µM;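 active = compounds that reduced the stress-induced luciferase reporter signal by more than about 70% of percent inhibition, limit read from the data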;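 also: 0% = tunicamycin plus vehicle and 100% = wells without tunicamycin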
Active calls of the source: *; nt = no result shown.

SMILES	CHOP UPR activ	PvdQ inh	UPR XBP1 act	CHOP inh
CCOc1ccc(NC(=O)CNc2ccc(C)cc2Cl)cc1	3	-5	0	91*
Cc1ccc(NC(=O)c2cc(-c3cccc(O)c3)on2)cc1C	3	-9	6	86*
CNc1oc(-c2ccccc2Cl)nc1P(=O)(c1ccccc1)c1ccccc1	0	3	-3	80*
CC(NC(=O)C1(C)CC1(Br)Br)C(C)(C)C (stereo not given)	-3	4	0	-14
CCOc1cc(/C=N\NC(=O)c2ccc(NC(=O)C(C)(C)C)cc2)ccc1OC(=O)c1ccc(C)cc1	6	-8	5	83*
O=[N+]([O-])c1cccc(C2NCC(c3ccccc3Cl)c3c2[nH]c2ccccc32)c1 (stereo not given)	0	6	-3	85*
CCCSc1nc(N2CCOCC2)c2c(c1C#N)CC(C)(C)SC2	-1	-7	-5	78*
Cc1ccccc1OCc1nnc(SCC(=O)Nc2ccc3nc(SCC(=O)NC(C)(C)C)sc3c2)n1C	-3	-11	-8	73*
CC1CCC(C(C)C)C(OC(=O)COC(=O)c2ccc(=O)[nH]c2)C1 (stereo not given)	0	-4	-2	63
NC(=NC(=O)c1ccc(OCC(F)(F)F)nc1)c1ccc(Cl)cc1	-2	-18	-2	82*
Cc1cc(C)nc(NS(=O)(=O)c2ccc(NC(=O)c3ccc(N4C(=O)CCC4=O)cc3)cc2)n1	-1	44*	1	61
CCSCc1nnc(SCC(=O)Nc2ccc(F)cc2)n1CC	2	-3	2	-3
Cc1sc2nc(CSC(C)C(=O)Nc3cc(S(C)(=O)=O)ccc3Cl)[nH]c(=O)c2c1C (stereo not given)	0	-6	0	nt
CC1CCCCN1C(=O)Cn1c(=O)n(C2CCCCC2)c(=O)c2ccccc21 (stereo not given)	2	2	-4	82*
CC(C)[C@H](NC(=O)OC(C)(C)C)c1nnc(SCC(=O)Nc2ccc(Br)cc2)o1	1	9	-3	73*
COC(=O)c1ccc(Oc2nc3c(c(=O)n(C)c(=O)n3C)n2CCC(C)C)cc1	1	-13	-4	75*
Cc1cccc(C)c1NS(=O)(=O)c1ccc(NC(=O)c2ccc(Cl)c([N+](=O)[O-])c2)cc1	1	0	0	73*
Cc1ccc(N2C(=O)c3cccc4c(N5CCN(C)CC5)ccc(c34)C2=O)c2cccnc12	0	nt	3	37
O=C1/C(=N\S(=O)(=O)c2cccs2)C([n+]2ccccc2)=C([O-])c2ccccc21	0	-9	-2	-26
O=C1NC(Cc2ccccc2)c2nc3ccc(F)cc3c(=O)n2-c2cc(Cl)ccc21 (stereo not given)	1	nt	1	nt
CC(=O)CSc1nnc2c3ccccc3nc(C(C)(C)C)n12	-1	2	-1	16
NC(=O)c1ccsc1NC(=O)COC(=O)Cc1cccc2ccccc12	0	-14	-1	85*
COc1nc(Nc2nc3ccccc3c(=O)[nH]2)nc2ccc(C)cc12	-5	9	7	88*
Cc1cc(C)nc(NS(=O)(=O)c2ccc(NC(=O)c3ccc(S(=O)(=O)N(C)C)cc3)cc2)n1	-1	5	-5	nt
Cc1[nH]c2ccccc2c1/C=N/Nc1ccc([N+](=O)[O-])cc1	nt	-7	nt	14
SMILES	CHOP UPR activ	PvdQ inh	UPR XBP1 act	CHOP inh
COC(=O)c1ccc(NC(=O)Nc2ccc(F)cc2)cc1	2	-11	5	39
CC(C(=O)OCC(=O)N(C)C1(C#N)CCCCC1)N1C(=O)c2ccccc2C1=O (stereo not given)	0	-6	-2	nt
COc1ccc(OC)c(NC(=O)CCNC(=O)c2ccco2)c1	0	-13	-7	nt
Cc1cc(C)nc(N/N=C/c2ccccc2OCc2ccc([N+](=O)[O-])cc2)n1	6	-5	2	-4
CC(/C=N/NC(=O)Cn1nccc1C)=C\c1ccc(C(C)C)cc1	7	14	-3	76*
COc1ccc(CN(C)C(=O)c2oc3ccccc3c2CSC)cc1F	2	-13	4	nt
O=[N+]([O-])c1ccccc1N/N=C\c1ccccc1Cl	4	3	-1	-1
Cn1c(-c2c(N)n(-c3ccccc3)c3nc4ccccc4nc23)nc2ccccc21	nt	6	nt	74*
Cc1cccc(NC(=O)C(=O)NCc2ccc3c(c2)OCO3)c1C	2	-3	0	27
Cc1cc([N+](=O)[O-])ccc1-c1ccc(C2Nc3ccccc3C(=O)N2O)o1 (stereo not given)	1	-12	0	76*
O=S(=O)(c1ccccc1)c1cnn2c(C(F)(F)F)cc(-c3ccccc3)nc12	-1	-6	-2	12
CCOc1ccc(NC(=O)C(CC(=O)O)Cc2ccccc2)cc1 (stereo not given)	1	-7	0	23
CCCCCCCCn1c2c(c(=N)c3ccccc31)CCC2	16	-10	15	77*
CCOC(=O)c1sc(NC(=O)CSc2nc3c(cc2C#N)CCCCCC3)c(C#N)c1C	1	2	3	72*
Cc1ccc(S(=O)(=O)Nc2cc(=O)[nH]c(SCc3ccc(Cl)cc3)n2)cc1	nt	-9	nt	86*
COc1cc(C(=O)Nc2nnc(CC(C)C)s2)c([N+](=O)[O-])cc1OC	-1	8	-4	-14
CCOc1ccc(NC(=S)Nc2ccc(C)c([N+](=O)[O-])c2)cc1	0	-2	-2	70*
CCCSc1nc2c(cnn2-c2ccc(F)cc2)c(=O)[nH]1	-1	-4	5	79*
O=C(NCCc1ccccc1)C(c1cccs1)N(C(=O)CCl)c1ccc(Cl)cc1 (stereo not given)	-1	-21	-7	111*
CC(=O)Nc1cccc(NC(=O)CSc2ncc(C(=O)Nc3ccccc3)c(=O)n2C)c1	202*	-6	-5	nt
C(=C\c1nccc2c1[nH]c1ccccc12)/c1ccccc1	5	-62	-1	4
O=[N+]([O-])c1nn(-c2ccc3c(c2)OCCO3)n(O)c1=NCCC1=CCCCC1	2	4	1	86*
CCOc1ccc(S(=O)(=O)NC(C)(C)C)cc1-c1nc2c(C(C)(C)C)nn(C)c2c(=O)[nH]1	2	11	-2	81*
CCCCCCSc1nnc(-c2cnn(-c3ccccc3)c2-n2cccc2)n1C	0	-9	-2	84*
CC(=Nc1ccccc1)C1=C(O)CSC1=O	-1	-3	-5	2
Cc1ccc(S(=O)(=O)N2CCN(C(=O)Cn3c(=O)oc4ccccc43)CC2)c(C)c1	0	-8	-5	nt
COCCn1c(SCCCc2ccccc2)nc2c1c(=O)[nH]c(=O)n2C	-1	-12	1	-5
O=C(NCc1cccnc1)c1ccc(COc2ccc(Cl)cc2)cc1	9	-16	4	71*
O=C1N[C@@H](Cc2ccccc2)[C@@H](c2ccco2)O1	-2	49*	1	0
COc1cc2c(cc1OC)C1Cc3ccc(OC)c(OC)c3CN1CC2 (stereo not given)	0	-12	2	12
